Only some compounds are listed: those with a hit (about 3% of all), similar ones and a draw of the others.
Tn7 DDE FP – disrupts Tn7 cyclic peptide binding to fibrin D-Dimer-E complex; P02675; FP displacement of FITC-Tn7 peptide from fibrin DD(E); 0% = median of compound wells per plate; inhibition, % at 8.3 µM; actives 0.13% (n = 370,000); AID 720508;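 active = inhibition above the mean of compounds falling within the control limits plus 3 SD of them, cut at about 14% in these data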
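Also added: labelled Tn7 tracer, 0.1 µM; Assay system: human fibrin DD(E) protein; Amount: 2 µM fibrin DD(E); Schedule: 10 min compound pre-incubation, 3 h probe incubation at room temperature; Repeats: one replicate per compound; Read-out basis: percent inhibition; Measured by: fluorescence polarization of the labelled Tn7 tracer.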
PLCb3 inh – PLC-beta3 (human) inhibition, primary screen | Q01970 | Purified PLC-beta3, fluorogenic substrate, fluorescence | inhibition, % at 12.2 µM | actives 0.18% (n = 370,000) | AID 720704; in the data active = inhibition above about 11%
proKLK7 act – activates the human kallikrein-7 zymogen; P49862; purified proKLK7, EDANS-DABCYL substrate fluorescence; 100% is mature enzyme control, 0% vehicle; activation, % at 7 µM; actives 0.9% (n = 370,000); AID 652039;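 active = activation above the mean of all tested compounds plus 3 SD, computed per campaign excluding outliers beyond control limits, cut at about 13% in these data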
CendR NRP1 mod – alters CendR peptide binding to human NRP-1. O14786. FAM-RPARPAR peptide binding to NRP-1, fluorescence polarization. inhibition, % at 25 µM. actives 0.85% (n = 360,000);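 active = inhibition or corrected inhibition above about 18%, plus a signal ratio from 0.5 to 1.5, limit read from the data, passing the limit was not always enough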
PLC-gamma1 inh – blocks human PLC-gamma1 enzyme activity; purified PLC-gamma1, fluorogenic substrate, fluorescence; inhibition, % at 12.2 µM; actives 0.84% (n = 370,000); P19174; in the data active = inhibition above about 9.5%
Target sequence (P19174 whole entry, looked up): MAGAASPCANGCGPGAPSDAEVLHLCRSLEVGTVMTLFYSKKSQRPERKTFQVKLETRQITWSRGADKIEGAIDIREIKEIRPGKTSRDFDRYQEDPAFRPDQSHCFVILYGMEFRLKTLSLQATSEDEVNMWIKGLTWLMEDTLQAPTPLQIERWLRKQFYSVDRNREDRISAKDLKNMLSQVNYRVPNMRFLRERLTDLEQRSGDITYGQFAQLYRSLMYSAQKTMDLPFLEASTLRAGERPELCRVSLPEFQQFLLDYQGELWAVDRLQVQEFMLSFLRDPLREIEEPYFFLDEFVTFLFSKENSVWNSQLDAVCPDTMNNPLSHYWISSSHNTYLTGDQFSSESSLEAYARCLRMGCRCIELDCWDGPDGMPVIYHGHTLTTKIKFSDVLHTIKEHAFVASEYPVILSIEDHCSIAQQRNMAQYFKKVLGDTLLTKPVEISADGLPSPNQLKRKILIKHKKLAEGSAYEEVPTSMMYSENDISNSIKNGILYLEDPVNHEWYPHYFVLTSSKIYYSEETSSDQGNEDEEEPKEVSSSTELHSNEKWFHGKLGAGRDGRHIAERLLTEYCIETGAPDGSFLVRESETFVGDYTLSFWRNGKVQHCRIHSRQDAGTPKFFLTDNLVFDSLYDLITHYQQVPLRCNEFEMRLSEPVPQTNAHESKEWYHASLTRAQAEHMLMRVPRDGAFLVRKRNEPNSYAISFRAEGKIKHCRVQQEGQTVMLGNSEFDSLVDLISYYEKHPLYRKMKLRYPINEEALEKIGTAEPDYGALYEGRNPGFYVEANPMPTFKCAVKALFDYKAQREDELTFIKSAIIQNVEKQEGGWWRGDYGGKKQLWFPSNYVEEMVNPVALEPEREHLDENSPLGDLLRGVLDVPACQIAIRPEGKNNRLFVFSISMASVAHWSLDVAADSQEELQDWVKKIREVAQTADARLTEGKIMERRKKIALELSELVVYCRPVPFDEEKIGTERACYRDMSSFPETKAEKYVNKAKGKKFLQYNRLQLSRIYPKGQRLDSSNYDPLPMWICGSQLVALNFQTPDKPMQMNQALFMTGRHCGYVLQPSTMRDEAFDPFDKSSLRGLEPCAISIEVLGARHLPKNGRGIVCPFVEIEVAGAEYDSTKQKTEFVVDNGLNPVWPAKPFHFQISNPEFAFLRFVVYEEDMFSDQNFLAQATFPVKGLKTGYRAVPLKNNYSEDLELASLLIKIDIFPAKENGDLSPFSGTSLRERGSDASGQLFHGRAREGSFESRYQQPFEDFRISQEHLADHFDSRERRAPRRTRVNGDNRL
Tn6 DDE FP – DD(E)-Tn6 binding inhibition, primary FP screen | P02675 | Fibrin DD(E) TRITC-Tn6 fluorescence polarization displacement | inhibition, % at 8.3 µM | actives 0.21% (n = 370,000);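 active = inhibition above a per-campaign cutoff: mean of compounds within control limits plus 3 SD, cut at about 15% in these data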
Numbers stand for hits; 0 = inactive; - = not tested or not shown.

SMILES	Tn7 DDE FP	PLCb3 inh	proKLK7 act	CendR NRP1 mod	PLC-gamma1 inh	Tn6 DDE FP
CCO[C@H]1OC(C(=O)NC2CC2)=C[C@@H](c2ccccc2)[C@@H]1CCCO	0	0	0	26	0	0
CC(=O)NC(Cc1ccccc1)P(=O)(O)O (stereo unspecified)	0	0	0	-	0	0
COc1cc(CC(=O)O)ccc1OCc1ccccc1	0	0	0	26	0	0
Nc1nc(Cl)cc(Nc2ccccc2Cl)n1	0	0	0	0	0	0
CCOC(=O)[C@]12CCCC=C1N(Cc1ccc(OC)cc1)C(=O)[C@@H]2CC(=O)N1CCN(C(=O)C2CC2)CC1	0	0	0	-	0	0
COc1ccc(C2C(C(=O)Nc3ccc(Cl)cc3)CCC(=O)N2c2ccc(OC)cc2)cc1 (stereo unspecified)	0	0	0	-	0	0
CCOc1cc(C2C3=C(CCCC3=O)OC3=C2C(=O)CCC3)cc([N+](=O)[O-])c1O	0	0	0	26	0	0
CCOC(=O)Oc1ccc2c(=O)c(Oc3cc(C)cc(C)c3)coc2c1	0	0	35.9	0	0	0
CN(C)C(=O)CSc1nc2ccccc2c(=O)[nH]1	0	0	0	0	0	0
CNc1nc2c(c(=O)[nH]c(=O)n2C)n1CCCc1ccccc1	0	0	0	0	0	0
Nc1[nH]c(C(=O)c2ccc(Br)cc2)c(-c2ccc(Cl)cc2[N+](=O)[O-])c1C(=O)NCCc1c[nH]c2ccccc12	0	0	0	-	0	0
CCCc1nnc(NC(=O)CCC(=O)N2CCN(Cc3ccc(C)cc3C)CC2)s1	0	0	0	0	0	0
NC1=NC[C@@H](Cc2ccc(O)cc2)N1CCCCC1CCCCC1	0	0	0	31	0	0
CCCc1nnc(SCc2ccc(C(=O)OC)o2)n1N	0	0	0	0	0	0
CN(c1ccccc1)S(=O)(=O)c1ccc(NC(=S)NC(=O)c2ccccc2)cc1	0	0	0	0	0	0
CC(C)(C)CC(C)(C)NC(=S)Nc1ccc(S(=O)(=O)N2CCOCC2)cc1	0	0	0	0	0	0
O=C1[C@H]2C[C@@]3(n4ccc5ccccc54)c4ccccc4N(S(=O)(=O)c4ccccc4)[C@H]3N2C(=O)CN1Cc1ccccc1	0	0	0	-	0	0
C#CCOCCOCCOCCNc1nc(N2CCN(C(=O)[C@H](C(C)C)n3cc(CCO)nn3)CC2)nc(N2CCN(C(=O)[C@H](Cc3ccc(O)cc3)n3cc(CCO)nn3)CC2)n1	0	0	0	29	0	0
CC1CCC(NC(=O)COC(=O)c2cccnc2Cl)CC1 (stereo unspecified)	0	0	0	24.1	0	0
O=C(NCCN1CCCCCC1)C1CCN(S(=O)(=O)N2CCOCC2)CC1	0	0	0	23	0	0
c1ccc(C[C@H]2COc3c4ccccc4nn32)cc1	0	0	0	26	0	0
C=CCc1ccc(OCCn2nnc3ccccc32)c(OC)c1	0	0	0	27	0	0
COc1cccc(NC(=O)CN(C)C(=O)C23CC4CC(CC(Cl)(C4)C2)C3)c1	0	0	0	33	0	0
CC(=NN(Cc1ccccc1)c1ccccc1)c1ccccc1	0	0	0	21.8	0	0
CCOC(=O)CNc1ccc2c(c1)OCO2	0	0	0	34	0	0
SMILES	Tn7 DDE FP	PLCb3 inh	proKLK7 act	CendR NRP1 mod	PLC-gamma1 inh	Tn6 DDE FP
Cn1c(=O)c2[nH]c(CCCc3ccc([N+](=O)[O-])cc3)nc2n(C)c1=O	0	0	0	30	0	0
O=C(O)CSc1nnc(-c2ccc(Cl)cc2Cl)n1-c1ccc(Cl)cc1	0	0	0	26	0	0
CCCCCn1c(N2CCN(c3cccc(Cl)c3)CC2)nc2c1c(=O)[nH]c(=O)n2C	0	0	0	28	0	0
C[C@@]12C(=O)N(c3ccc(C(F)(F)F)cc3)C(=O)N1[C@@H]1c3ccccc3OC[C@@H]1[C@H]2c1ccccc1	-	-	-	28	-	-
CS(=O)(=O)N(CC(=O)Nc1ccccc1-c1ccccc1)c1cccc(F)c1	0	0	0	27	0	0
CCOC(=O)C1=C(N)Oc2cc(O)ccc2C1c1cccc(Cl)c1 (stereo unspecified)	0	0	0	27	0	0
C/C(=N/NC(=O)c1cc(-c2ccc(Br)s2)[nH]n1)c1ccco1	0	0	0	36	0	0
Cc1ccc(OCC(=O)N/N=C/c2ccccc2)c([N+](=O)[O-])c1	0	0	0	19	0	0
Cn1c(=O)c(=O)n(C)c2cc(S(=O)(=O)N3CCOCC3)ccc21	0	0	0	0	0	0
Cc1ccc2oc(=O)n(CCCOc3ccccc3C)c2c1	0	0	0	0	0	0
COc1ccc(C2(C(=O)NC3CCCCC3)CCOCC2)cc1OC	0	0	0	24	0	0
O=C(NCC1COc2ccccc2O1)Nc1ccccc1F (stereo unspecified)	0	0	0	19	0	0
O=C(NNC(=O)c1ccccc1Cl)c1cccnc1	0	0	0	23	0	0
CCCOc1ccc(C2C(=O)N(C3CCCCCC3)CC(=O)N2Cc2ccco2)cc1OC (stereo unspecified)	0	0	0	0	0	0
CCc1nc(Nc2cc(OC)ccc2OC)c2oc3ccccc3c2n1	0	0	0	25	0	0
CC(=O)C1=C(C)N(Cc2ccc(Cl)cc2)C(=S)NC1c1ccc(Cl)cc1 (stereo unspecified)	0	0	0	-	0	0
COc1cccc2c1OCC/C2=N\NC(=O)COc1ccccc1C	0	0	0	32	0	0
COc1ccc(/C=C/C(=O)O)cc1S(=O)(=O)Nc1ccc2c(c1)OCO2	0	0	0	26	0	0
CCN1C[C@@H]2[C@@H]3C(=O)N(Cc4ccccc4)C(=O)[C@@H]3[C@](Cc3ccccc3)(C1=O)N2C(=O)c1ccc(C(F)(F)F)cc1	0	0	0	0	0	0
O=C(CSc1nc2ccccc2c(=O)[nH]1)NC1CCCCC1	0	0	-	-	0	0
CCO[C@@H]1OC(C(=O)NCc2ccccc2)=C[C@H](c2ccc(Br)cc2)[C@H]1CCCO	0	0	0	24	0	0
Cc1ccn2c(c1)nc(=O)c1cc(S(=O)(=O)N3CCOCC3)ccc12	0	0	0	21	0	0
Fc1ccc2[nH]c3c(N4CCc5ccccc5C4)ncnc3c2c1	0	0	0	0	0	0
Cc1cccc(OCC(=O)Nc2ccc3c(c2)OCO3)c1C	0	0	0	0	0	0
COC(=O)[C@]1(C)CCC[C@@]2(C)C3CC[C@@]4(C)C[C@]3(CCC21)CC(=O)N4C (stereo partly specified)	0	0	0	0	0	0
c1cc2c(cc1Cn1cnnn1)OCO2	0	0	0	22	0	0

Screening results deposited in PubChem BioAssay by several laboratories.
